Results as given in article PMC2697266 (Nature, 2009).

Columns and labels:
[1] = system: JARID1APHD1 (the first PHD finger of JARID1A); test: Biotinylated histone peptide pull-down, JARID1APHD1; type: binding, human; conditions: 50mM Tris pH 7.5, 150mM NaCl; qualitative
How it was run: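 Biotinylated histone peptides were bound to recombinant PHD protein and captured on avidin beads. Beads were washed extensively in 50mM Tris pH 7.5, 150mM NaCl (250mM for stringent washes), 0.05% NP-40, 0.3mg/ml BSA and 1mM DTT; bound protein was then assessed.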

[2] = 15N NMR relaxation, rotational correlation time; type: physicochemical; conditions: 15N R2/R1 ratios, pH 7.0, 25°C; estimated
How it was run: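 0.2-0.5 mM uniformly 15N-labeled JARID1A PHD3 (bacterial His6-SUMO fusion, cleaved, purified by Ni-NTA and gel filtration), free or with unlabeled H3 1-9 K4me3 peptide. R1 and R2 measured with standard pulse sequences at 25°C, 800 MHz with cryoprobe; correlation time estimated from R2/R1 ratios.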

H3K4me0: unmodified H3K4 histone peptide
interaction with JARID1APHD1 in peptide pull-down [1]: interacted

JARID1APHD3: C-terminal PHD finger of JARID1A (amino acids 1601-1660) (EESDDENAVCAAQNCQRPCKDKVDWVQCDGGCDEWFHQVCVGVSPEMAENEDYICINCAK; left off: GST, end not stated, kept)
rotational correlation time [2]: 3.5 ns
